Reference: ChEMBL document CHEMBL3297658, “Potent fluorinated agelastatin analogues for chronic lymphocytic leukemia: design, synthesis, and pharmacokinetic studies” (J Med Chem, 2014)

Columns and labels:
[1] = Antitumor activity against CLL2 cells isolated from CLL patient assessed as cell viability after 48 hrs by FACS analysis; format: functional, cell-based, Homo sapiens; conditions: Homo sapiens, CLL2, 48 h
Outline: (§1)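 Primary CLL patient cells or JVM-2 line cultured 48 h (37 °C, 5% CO2) in RPMI + 10% FBS with graded compound. Stained 30 min at 37 °C with 40 nM DiOC6 and 10 μg/mL PI, then flow cytometry (525 nm DiOC6, 600 nm PI). Viability = % DiOC6+/PI− relative to untreated or vehicle control. EC50 and SE fitted from dose–response curves.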

[2] = Antitumor activity against human JVM2 cells assessed as cell viability after 48 hrs by FACS analysis; format: functional, cell-based; conditions: JVM-2, 48 h; outline: as §1
[3] = tested on: HeLa; experiment: Antitumor activity against human HeLa cells assessed as cell viability by MTT assay; format: functional, cell-based
Outline: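 Adherent HeLa cells exposed to compound, then medium replaced with 0.5 mg/mL MTT in phenol-red-free RPMI and incubated overnight at 37 °C. Lysed with 15% SDS/0.015 M HCl and OD read at 570 nm once formazan dissolved. EC50 and SE derived from dose–response curves.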

[4] = Antitumor activity against CLL1 cells isolated from CLL patient assessed as cell viability after 48 hrs by FACS analysis; format: functional, cell-based; conditions: Homo sapiens; outline: as §1

Row | EC50 [3] | SMILES | EC50 [1] | EC50 [2] | EC50 [4]
1 | 153 µM | CN1C(=O)N[C@H]2[C@@H]3NC(=O)c4cc(C(F)(F)F)c(C(F)(F)F)n4[C@@H]3C[C@]21O | 19.2 µM | 41 µM | 
2 | 19.6 µM | CN1C(=O)N[C@H]2[C@@H]3NC(=O)c4cc(C(F)(F)F)cn4[C@@H]3C[C@]21O | 4.68 µM | 22.8 µM | 45.1 µM
3 | 4.01 µM | CN1C(=O)N[C@H]2[C@@H]3NC(=O)c4ccc(C(F)F)n4[C@@H]3C[C@]21O | 5.44 µM | 4.66 µM | 13 µM
4 | 86.7 µM | CN1C(=O)N[C@H]2[C@@H]3NC(=O)c4cc(I)c(Br)n4[C@@H]3C[C@]21O | 48.2 µM | 162 µM | 211 µM
5 | 59 µM | CO[C@@]12C[C@@H]3[C@H]([C@@H]1N(C)C(=O)N2C)N(C)C(=O)c1ccc(Br)n13 | 47.7 µM | 55.7 µM | 140 µM
